From ChEMBL document CHEMBL2429786, “New serotonin 5-HT1A receptor agonists endowed with antinociceptive activity in vivo” (J Med Chem, 2013) come the findings set out here.

Active and inactive are the calls of the source. The calls are words filed in the database; no cut-off is given here.

The species entered for data set [1] is Homo sapiens. Nature of the data set: Displacement of [125I]Tyr11-somatostatin-14 from somatostatin receptor (unknown origin) at 1 uM after 60 mins.
The subject of data set [2] is Mus musculus. Nature of the data set: Antinociceptive activity in CD-1 mouse assessed as reduction of formalin-induced paw licking activity at 3 mg/kg, ip administered 15 mins prior to formalin-challenge measured after 15 to 30 mins. In kind it is functional, organism-based. Further details: dose 3 mg/kg.
In data set [3] the target is T1, 5-hydroxytryptamine receptor 1A (Homo sapiens, UniProt P08908).
T1 sequence (P08908 whole entry): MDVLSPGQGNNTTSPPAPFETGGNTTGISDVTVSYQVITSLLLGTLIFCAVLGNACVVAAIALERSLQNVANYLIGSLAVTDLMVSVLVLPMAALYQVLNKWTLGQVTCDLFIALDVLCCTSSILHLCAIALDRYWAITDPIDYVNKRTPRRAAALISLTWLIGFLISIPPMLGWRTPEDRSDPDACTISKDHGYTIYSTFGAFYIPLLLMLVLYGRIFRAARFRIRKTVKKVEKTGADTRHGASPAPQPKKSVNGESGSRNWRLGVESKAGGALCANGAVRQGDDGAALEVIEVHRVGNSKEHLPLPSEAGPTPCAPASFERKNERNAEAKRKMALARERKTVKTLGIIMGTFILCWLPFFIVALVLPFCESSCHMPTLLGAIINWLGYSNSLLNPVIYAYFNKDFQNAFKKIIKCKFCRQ
Put plainly: Agonist activity at human 5-HT1A receptor expressed in human HeLa cells assessed as inhibition of forskolin-stimulated cAMP formation after 10 mins by RIA. In kind it is functional, cell-based. On the technique in general: Cyclic AMP is a second messenger, typically raised through Gs and lowered through Gi signalling.

The species entered for data set [4] is Homo sapiens. Put plainly: Displacement of [3H]DADLE from delta2 opioid receptor (unknown origin) at 1 uM after 120 mins. Background: Loss of bound radioactivity is the signal in a displacement assay; it reports binding, not function.
The target in a further data set is CYP2D6 (Homo sapiens, UniProt P10635). Nature of the data set: Inhibition of human recombinant microsomal CYP2D6 using {3-[2-(N,N-diethyl-N-methylamino)ethyl]-7-methoxy-4-methylcoumarin} as substrate assessed as remaining activity at 10 uM after 30 mins by spectrofluorimetric analysis relative to control. In kind it is ADME. To be noted: read-out: Activity.
The target in data set [5] is T2, Muscarinic acetylcholine receptor M2 (Homo sapiens) (UniProt P08172).
T2 sequence (whole entry): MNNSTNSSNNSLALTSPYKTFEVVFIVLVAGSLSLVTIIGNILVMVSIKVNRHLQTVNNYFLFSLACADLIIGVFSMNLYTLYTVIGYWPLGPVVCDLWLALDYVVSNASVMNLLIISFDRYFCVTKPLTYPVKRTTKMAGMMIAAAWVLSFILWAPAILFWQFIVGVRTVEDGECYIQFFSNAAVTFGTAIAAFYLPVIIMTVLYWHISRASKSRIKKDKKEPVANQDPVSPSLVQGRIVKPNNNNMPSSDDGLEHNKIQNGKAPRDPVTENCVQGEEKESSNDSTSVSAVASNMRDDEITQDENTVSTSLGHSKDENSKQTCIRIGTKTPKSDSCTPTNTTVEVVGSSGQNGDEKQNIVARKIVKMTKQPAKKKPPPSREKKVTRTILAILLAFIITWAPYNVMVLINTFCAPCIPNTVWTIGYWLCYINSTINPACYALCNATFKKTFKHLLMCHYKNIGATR
Nature of the data set: Displacement of [3H]AF-DX 384 from muscarinic M2 receptor (unknown origin) at 1 uM after 60 mins.

Data set [6] concerns the target Mu-type opioid receptor (Homo sapiens) (UniProt P35372). Nature of the data set: Displacement of [3H]DAMGO from mu opioid receptor (unknown origin) at 1 uM after 120 mins.
Data set [7] in a line: Intrinsic clearance in Sprague-Dawley rat liver microsomes at 1 to 5 uM by HPLC-MS analysis. In kind it is ADME, Microsome. To be noted: read-out: CLH. The method, boiled down:
(§1)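 Incubation mixtures pre-equilibrated at 37 °C with NADPH and MgCl2, then rat or human liver microsomes added to start the reaction. Aliquots were withdrawn and quenched at several time points, and percent parent remaining was measured by HPLC-MS and plotted against time. t1/2 was taken from the slope of peak area over time and used to calculate CLint.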
Background: Liver microsomes are vesicles of endoplasmic reticulum, rich in cytochrome P450 enzymes.

Data set [8] deals with 5-hydroxytryptamine receptor 2A (Rattus norvegicus, UniProt P14842). Nature of the data set: Displacement of [3H]ketanserin from 5-HT2A receptor in Sprague-Dawley rat frontal cortex after 15 mins. In kind it is tissue-based.
Data set [9] relates to Mus musculus. Nature of the data set: Antinociceptive activity in CD-1 mouse assessed as reduction of formalin-induced paw licking activity at 3 mg/kg, ip administered 15 mins prior to formalin-challenge measured after 5 mins. In kind it is functional, organism-based. Also on record: dose 3 mg/kg.
A short description of data set [10]: Half life in human liver microsomes at 1 to 5 uM by HPLC-MS analysis. In kind it is ADME, Microsome. Summed up:
as §1

Chain of Mu-type opioid receptor (Homo sapiens) (P35372 whole entry): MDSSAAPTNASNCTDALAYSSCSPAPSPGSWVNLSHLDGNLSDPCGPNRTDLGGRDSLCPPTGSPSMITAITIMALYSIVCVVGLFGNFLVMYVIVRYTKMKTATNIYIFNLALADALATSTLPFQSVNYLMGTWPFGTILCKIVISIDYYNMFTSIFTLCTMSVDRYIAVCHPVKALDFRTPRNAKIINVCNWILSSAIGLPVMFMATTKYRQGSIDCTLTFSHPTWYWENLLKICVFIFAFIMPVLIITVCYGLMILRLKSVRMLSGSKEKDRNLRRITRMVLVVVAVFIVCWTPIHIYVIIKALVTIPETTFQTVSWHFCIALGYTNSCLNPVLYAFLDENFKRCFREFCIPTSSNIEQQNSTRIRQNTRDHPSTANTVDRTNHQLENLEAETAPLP
Chain of CYP2D6 (P10635 whole entry): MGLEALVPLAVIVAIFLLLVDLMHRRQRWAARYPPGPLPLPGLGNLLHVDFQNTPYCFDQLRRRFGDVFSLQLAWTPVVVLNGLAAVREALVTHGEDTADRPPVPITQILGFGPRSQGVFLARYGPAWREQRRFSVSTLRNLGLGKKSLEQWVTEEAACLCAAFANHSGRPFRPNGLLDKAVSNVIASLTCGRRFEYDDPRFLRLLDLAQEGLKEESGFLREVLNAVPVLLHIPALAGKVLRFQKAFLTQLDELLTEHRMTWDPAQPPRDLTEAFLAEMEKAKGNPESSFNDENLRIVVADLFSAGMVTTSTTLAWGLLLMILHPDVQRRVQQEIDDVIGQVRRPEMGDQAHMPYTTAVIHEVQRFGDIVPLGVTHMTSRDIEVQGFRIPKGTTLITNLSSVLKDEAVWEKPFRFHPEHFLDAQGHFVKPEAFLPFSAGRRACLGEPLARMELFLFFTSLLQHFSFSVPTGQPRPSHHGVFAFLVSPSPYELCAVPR
Chain of 5-hydroxytryptamine receptor 2A (P14842 whole entry): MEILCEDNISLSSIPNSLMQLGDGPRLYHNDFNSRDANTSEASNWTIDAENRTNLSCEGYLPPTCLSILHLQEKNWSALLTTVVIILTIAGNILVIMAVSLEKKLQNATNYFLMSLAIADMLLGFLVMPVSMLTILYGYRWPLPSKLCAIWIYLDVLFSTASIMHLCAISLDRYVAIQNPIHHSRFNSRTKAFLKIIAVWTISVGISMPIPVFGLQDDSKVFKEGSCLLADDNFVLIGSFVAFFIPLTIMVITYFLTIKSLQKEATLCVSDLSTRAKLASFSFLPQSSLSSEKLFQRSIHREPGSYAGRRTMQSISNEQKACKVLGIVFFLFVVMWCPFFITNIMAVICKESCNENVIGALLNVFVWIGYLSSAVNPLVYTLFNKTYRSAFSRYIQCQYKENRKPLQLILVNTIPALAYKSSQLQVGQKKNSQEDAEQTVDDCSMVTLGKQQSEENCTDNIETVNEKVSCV

The EC50 is the concentration giving half of the maximal effect. The Ki is the equilibrium dissociation constant of an inhibitor or competing ligand from its target. A lower Ki goes with higher affinity. For orientation: half-life means how long it takes for the measured level to halve. A low value points to rapid decline. As to `CCOc1ccccc1OCCNCCCCN1C(=O)C2CCCN2C1=O.Cl` (stereo unspecified), the inhibition result (in the data set filed under Homo sapiens [1]; in the data set filed under Homo sapiens [4]; in data set [5]; in [6]) was “inactive” in each case. Moreover, the Activity entry in the data set on Mus musculus [2] and in the data set with Mus musculus [9] was “Active” in each case. The EC50 in data set [3] came to 19 nM. Moreover, the activity at 0.5 h, 10 µM on CYP2D6 was determined as 18%. Besides, the CLint scaled at up to 5 µM in [7] came to 107 mL/min/kg. The compound also registered a Ki in data set [8] above 1000 nM. In data set [10], the half-life at up to 5 µM came to 2.98 h.
